Measured values taken from ChEMBL document CHEMBL2390866, “Novel pyrimidoazepine analogs as serotonin 5-HT(2A) and 5-HT(2C) receptor ligands for the treatment of obesity” (Eur J Med Chem, 2013).
pIC50: −log10 of the molar value. The source made the active and inactive calls. The calls are words filed in the database; no cut-off is given here.

How the values were obtained:
[1] = Oral bioavailability in Sprague-Dawley rat at 10 mg/kg; type: ADME, organism-based; settings: in vivo
How it was run: (§1)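 Rats fasted 12 h, then dosed orally by gavage or by bolus tail-vein injection at 2 ml/kg. Compound given as a 5 mg/ml solution in N-methyl-2-pyrrolidone/Tween 80/water (1:2:7). Samples taken at various times (n = 5) and stored at −70 °C. Plasma deproteinized with acetonitrile containing carbamazepine internal standard, then quantified by LC-MS/MS.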

[2] = Plasma concentration in Sprague-Dawley rat at 10 mg/kg, po measured at 8 hrs; type: ADME, organism-based; parameters: dose 10 mg/kg, route oral; how it was run: as §1
[3] = Apparent volume of distribution at steady state in Sprague-Dawley rat at 10 mg/kg, iv; type: ADME, organism-based; parameters: dose 10 mg/kg, route intravenous; settings: in vivo, read-out: Vdss(app); how it was run: as §1
[4] = Mean residence time in Sprague-Dawley rat at 10 mg/kg, iv; type: ADME, organism-based; parameters: dose 10 mg/kg, route intravenous; settings: in vivo; how it was run: as §1
[5] = Tmax in Sprague-Dawley rat at 10 mg/kg, po; type: ADME, organism-based; parameters: dose 10 mg/kg, route oral; settings: in vivo; how it was run: as §1
[6] = AUClast in Sprague-Dawley rat at 10 mg/kg, po; type: ADME, organism-based; parameters: time 0 - last, dose 10 mg/kg, route oral; settings: plasma
Mus musculus [7] = assay: Antiobesity activity in B6.V/J ob/ob mouse assessed as change in kidney weight at 25 mg/kg, po bid measured after 14 days (reference value: 0.339 +/- 0.009 g); type: functional
Mus musculus [8] = assay: Antiobesity activity in B6.V/J ob/ob mouse assessed as change in spleen weight at 50 mg/kg, po bid measured after 14 days (reference value: 0.097 +/- 0.052 g); type: functional
Mus musculus [9] = assay: Antiobesity activity in B6.V/J ob/ob mouse assessed as change in liver weight at 50 mg/kg, po bid measured after 14 days (reference value: 3.396 +/- 0.162 g); type: functional
Mus musculus [10] = assay: Antiobesity activity in B6.V/J ob/ob mouse assessed as change in brain weight at 50 mg/kg, po bid measured after 14 days (reference value: 0.340 +/- 0.017 g); type: functional
Mus musculus [11] = assay: Antiobesity activity in B6.V/J ob/ob mouse assessed as change in brain weight at 25 mg/kg, po bid measured after 14 days (reference value: 0.340 +/- 0.017 g); type: functional
Mus musculus [12] = assay: Toxicity in B6.V/J ob/ob mouse assessed as mortality at 50 mg/kg, po bid measured after 14 days; type: organism-based; parameters: dose 50 mg/kg, route oral; settings: in vivo, 336 h
Mus musculus [13] = assay: Antiobesity activity in B6.V/J ob/ob mouse assessed as reduction of body weight gain at 50 mg/kg, po bid measured after 14 days; type: functional, organism-based; parameters: dose 50 mg/kg
Mus musculus [14] = assay: Antiobesity activity in B6.V/J ob/ob mouse assessed as reduction of body weight gain at 50 mg/kg, po qd measured after 14 days; type: functional, organism-based; parameters: dose 50 mg/kg
How it was run: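 Male ob/ob mice (B6.V-Lep^ob/J) received oral doses once daily for 14 days, with vehicle control. Food intake and body weight gain were followed.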

Mus musculus [15] = assay: Antiobesity activity in C57BL/6 mouse assessed as inhibition of body weight gain at 50 mg/kg, po qd measured after 14 days relative to vehicle-treated control; type: functional; settings: C57BL/6, 336 h
Mus musculus [16] = assay: Antiobesity activity in B6.V/J ob/ob mouse assessed as inhibition of body weight gain at 50 mg/kg, ip measured after 12 hrs relative to vehicle-treated control; type: functional; settings: route intraperitoneal
Mus musculus [17] = assay: Antiobesity activity in B6.V/J ob/ob mouse assessed as inhibition of food intake at 25 mg/kg, ip measured up to 2 hrs relative to vehicle-treated control; type: functional; settings: route intraperitoneal
How it was run: (§2)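 Male mice were acclimated 1 week at 23 ± 3 °C and 50 ± 20% humidity, then fasted 24 h. They were dosed once intraperitoneally with vehicle or compound: 50 mg/kg in C57BL/6, or 12.5, 25 or 50 mg/kg in B6.V-Lep^ob/J. Food intake was measured at 2, 6 and 12 h versus vehicle control.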

Mus musculus [18] = assay: Antiobesity activity in B6.V/J ob/ob mouse assessed as inhibition of food intake at 12.5 mg/kg, ip measured up to 2 hrs relative to vehicle-treated control; type: functional; settings: route intraperitoneal; how it was run: as §2
Mus musculus [19] = assay: Antiobesity activity in C57BL/6 mouse assessed as inhibition of body weight gain at 50 mg/kg, ip measured after 2 to 12 hrs relative to vehicle-treated control; type: functional; settings: C57BL/6, ip, route intraperitoneal
Mus musculus [20] = assay: Antiobesity activity in B6.V/J ob/ob mouse assessed as inhibition of food intake at 12.5 mg/kg, ip measured up to 6 hrs relative to vehicle-treated control; type: functional; settings: route intraperitoneal; how it was run: as §2
D(2) dopamine receptor = D(2) dopamine receptor (Homo sapiens, UniProt P14416); assay: Displacement of [3H]-methylspiperone from dopamine D2L receptor (unknown origin) after 60 mins
How it was run: (§3)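 Receptor membranes incubated at 27 °C, 60 min for D2L and 30 min for D3, with [3H]methylspiperone (0.2 nM for D2L, 0.25 nM for D3) and test compound at a range of concentrations. Buffer was 50 mM Tris-HCl pH 7.4, 10 mM MgCl2, 1 mM EDTA, 120 mM NaCl. Nonspecific binding defined with haloperidol (D2) or GR103691 (D3). IC50 obtained by nonlinear regression.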

D(3) dopamine receptor = D(3) dopamine receptor (Homo sapiens, UniProt P35462); assay: Displacement of [3H]-methylspiperone from dopamine D3 receptor (unknown origin) after 30 mins; how it was run: as §3
[21] = molecular target: 5-hydroxytryptamine receptor 7 (Homo sapiens, UniProt P34969); assay: Displacement of [3H]-LSD from human recombinant 5HT-7 receptor expressed in CHOK1 cell membranes after 120 mins; parameters: species or system CHO-K1
How it was run: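 CHO-K1 membranes expressing human 5-HT7 incubated with 3 nM [3H]LSD for 120 min at 27 °C in 50 mM Tris-HCl pH 7.4, 10 mM MgSO4, 0.5 mM EDTA. Filtered on glass-fiber filters presoaked in 0.3% PEI. Methiothepin defined nonspecific binding.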

[22] = molecular target: T1, 5-hydroxytryptamine receptor 2C (Homo sapiens, UniProt P28335); assay: Displacement of [3H]-mesulergine from human recombinant 5HT-2C receptor expressed in CHOK1 cell membranes after 30 mins; parameters: species or system CHO-K1
T1 sequence (P28335 whole entry): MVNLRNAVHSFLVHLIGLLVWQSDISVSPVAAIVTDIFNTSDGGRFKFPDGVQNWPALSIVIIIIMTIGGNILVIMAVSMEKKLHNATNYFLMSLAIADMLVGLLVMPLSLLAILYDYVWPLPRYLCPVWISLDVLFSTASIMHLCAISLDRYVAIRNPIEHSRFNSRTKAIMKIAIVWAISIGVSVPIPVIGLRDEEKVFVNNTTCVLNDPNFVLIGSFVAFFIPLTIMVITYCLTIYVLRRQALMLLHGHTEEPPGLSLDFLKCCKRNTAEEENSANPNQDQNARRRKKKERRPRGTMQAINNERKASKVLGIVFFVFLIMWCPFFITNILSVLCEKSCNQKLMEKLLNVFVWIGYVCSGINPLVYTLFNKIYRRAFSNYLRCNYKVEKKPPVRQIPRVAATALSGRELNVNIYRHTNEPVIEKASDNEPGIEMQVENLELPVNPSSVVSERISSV
How it was run: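 Frozen CHO-K1 membranes expressing recombinant human 5-HT2C incubated with 1 nM [3H]mesulergine in 50 mM Tris-HCl pH 7.4 containing 0.1% ascorbic acid and pargyline. Mianserin defined nonspecific binding.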

Sequence of 5-hydroxytryptamine receptor 7 (P34969 whole entry): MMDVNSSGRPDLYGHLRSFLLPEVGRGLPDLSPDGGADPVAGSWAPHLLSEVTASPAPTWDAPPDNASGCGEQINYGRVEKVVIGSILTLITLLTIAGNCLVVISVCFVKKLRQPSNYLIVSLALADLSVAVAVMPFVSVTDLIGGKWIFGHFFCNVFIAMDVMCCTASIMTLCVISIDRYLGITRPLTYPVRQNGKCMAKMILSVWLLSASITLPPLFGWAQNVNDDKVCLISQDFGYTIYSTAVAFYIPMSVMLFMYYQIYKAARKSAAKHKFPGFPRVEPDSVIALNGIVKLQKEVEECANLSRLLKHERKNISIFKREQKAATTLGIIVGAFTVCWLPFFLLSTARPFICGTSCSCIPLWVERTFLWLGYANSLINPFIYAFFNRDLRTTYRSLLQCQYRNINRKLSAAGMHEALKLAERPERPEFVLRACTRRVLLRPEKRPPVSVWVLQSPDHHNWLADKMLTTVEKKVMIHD
Sequence of D(3) dopamine receptor (P35462 whole entry): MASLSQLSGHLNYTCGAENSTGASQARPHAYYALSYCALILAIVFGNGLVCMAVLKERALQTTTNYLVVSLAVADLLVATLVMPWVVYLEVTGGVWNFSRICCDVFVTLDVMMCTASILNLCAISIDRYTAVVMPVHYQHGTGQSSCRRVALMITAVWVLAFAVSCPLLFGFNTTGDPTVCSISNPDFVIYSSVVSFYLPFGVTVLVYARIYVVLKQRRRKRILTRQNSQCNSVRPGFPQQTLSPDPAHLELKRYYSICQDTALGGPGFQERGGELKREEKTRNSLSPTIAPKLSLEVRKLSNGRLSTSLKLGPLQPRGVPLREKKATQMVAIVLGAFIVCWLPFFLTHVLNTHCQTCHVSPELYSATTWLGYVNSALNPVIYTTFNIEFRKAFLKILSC
Sequence of D(2) dopamine receptor (P14416 whole entry): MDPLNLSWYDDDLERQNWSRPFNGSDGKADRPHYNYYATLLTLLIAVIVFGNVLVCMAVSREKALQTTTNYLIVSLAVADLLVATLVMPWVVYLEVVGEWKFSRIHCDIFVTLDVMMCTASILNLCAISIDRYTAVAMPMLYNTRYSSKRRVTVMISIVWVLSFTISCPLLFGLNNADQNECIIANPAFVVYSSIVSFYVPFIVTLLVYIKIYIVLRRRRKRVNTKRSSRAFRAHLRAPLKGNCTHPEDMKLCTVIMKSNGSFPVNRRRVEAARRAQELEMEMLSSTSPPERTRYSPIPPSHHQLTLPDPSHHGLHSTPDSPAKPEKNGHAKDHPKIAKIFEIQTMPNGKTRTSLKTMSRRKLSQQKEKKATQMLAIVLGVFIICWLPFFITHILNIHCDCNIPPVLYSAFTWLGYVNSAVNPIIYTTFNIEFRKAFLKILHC

Cl.Clc1cccc(Nc2nc(Cc3ccccc3)nc3c2CCNCC3)c1
bioavailability [1]: 55.1% | concentration at 8 h [2]: 30 ng/mL | Vd [3]: 17 L/kg | MRT [4]: 1.88 h | Tmax [5]: 3.5 h | AUC(0-t) [6]: 375 ng·h/mL | Activity (Mus musculus [7]): 0.329 g | Activity (Mus musculus [8]): 0.075 g | Activity (Mus musculus [9]): 3.87 g | Activity (Mus musculus [10]): 0.36 g | Activity (Mus musculus [11]): 0.369 g | Activity (Mus musculus [12]): Toxic | Activity (Mus musculus [13]): Active | Activity (Mus musculus [14]): inactive | inhibition in vivo at 50 mg/kg (Mus musculus [15]): 18.8% | inhibition in vivo at 50 mg/kg (Mus musculus [16]): 80.2% | inhibition in vivo at 25 mg/kg (Mus musculus [17]): 99.8% | inhibition in vivo at 12.5 mg/kg (Mus musculus [18]): 98.6% | inhibition in vivo at 50 mg/kg (Mus musculus [19]): 84.8% | inhibition in vivo at 12.5 mg/kg (Mus musculus [20]): 71% | pIC50 (D(2) dopamine receptor): 7.07 | pIC50 (D(3) dopamine receptor): 6.09 | pIC50 [21]: 6.00 | pIC50 [22]: 8.64
